Compound activity: PubChem BioAssay, several laboratories
EP2 mod – modulates human prostaglandin E2 receptor EP2 signaling; induction, % at 25 µM; AID 940; EP2-expressing cells, cAMP HTRF FRET, PGE2 co-stimulation; P43116; 0.83% of 260,000 active;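 active = compounds whose cAMP rise, as percent of the full-agonist control response, exceeds 60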;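 note: rat C6 glioma line stably carrying human EP2 under a CMV promoter; the protocol text gives 20 µM as final concentration; 100% = response of wells given 1 µM PGE2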
NPY Y1 blocker – blocks the human neuropeptide Y Y1 receptor | HEK293-CNG Y1 cells, membrane potential fluorescence; NPY at EC95, then isoproterenol | inhibition, % at 3.6 µM | 1% of 200,000 active | AID 1040;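 active = inhibition above the campaign mean inhibition of all tested compounds plus 3 SD, cut at about 20% in these data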;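 note: 0% = DMSO wells given NPY plus isoproterenol and 100% = isoproterenol alone without NPY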
Target sequence (P25929 whole entry, looked up): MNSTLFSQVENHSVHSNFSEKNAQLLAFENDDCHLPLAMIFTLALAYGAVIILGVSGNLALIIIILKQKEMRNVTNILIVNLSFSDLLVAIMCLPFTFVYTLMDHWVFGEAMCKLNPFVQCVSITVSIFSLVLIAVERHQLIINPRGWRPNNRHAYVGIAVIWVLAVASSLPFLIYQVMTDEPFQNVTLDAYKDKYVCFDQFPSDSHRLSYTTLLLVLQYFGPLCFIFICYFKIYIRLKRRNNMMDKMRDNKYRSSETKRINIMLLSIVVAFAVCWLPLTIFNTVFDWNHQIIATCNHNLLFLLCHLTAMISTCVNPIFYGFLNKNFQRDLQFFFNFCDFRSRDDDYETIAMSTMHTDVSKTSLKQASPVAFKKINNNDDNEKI
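System: HEK293 cells with Y1 receptor plus CNG channel / Probe or stimulus: NPY 25 nM then isoproterenol 1 µM plus Ro 20-1724 25 µM / Compound: one concentration, 3.6 µM, in 0.4% DMSO / Schedule: compound incubation 1 h at room temperature, readout 45 min post-stimulation / Measured by: membrane potential fluorescence / Read-out: % inhibition of NPY effect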
EP2 antag – inhibitors of human EP2 prostaglandin E2 receptor | 0.52% of 260,000 active | C6 glioma cells expressing human EP2, cAMP TR-FRET; cells stimulated with saturating PGE2 | inhibition, % at 25 µM;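 active = percent inhibition above 40 after rounding to a whole number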;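 note: rat C6 glioma host cells with rolipram phosphodiesterase inhibitor present; the protocol text gives 20 µM as final concentration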
NPY-Y1 PAM-ag – potentiators or agonists of human neuropeptide Y receptor Y1; NPY-Y1 expressing cells, potentiator/agonist activation; activation, % at 3.6 µM; 0.37% of 220,000 active; in the data active = activation above about 33%, passing the limit was not always enough;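 note: cells stimulated with NPY at EC10 then isoproterenol at EC100; 0% = low agonist plus stimulus and 100% = saturating agonist plus stimulus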
NPY2 pot ag – potentiates or activates human NPY-Y2 receptor. P49146. cells expressing NPY-Y2, potentiator/agonist read-out. activation, % at 3.6 µM. 0.45% of 220,000 active; in the data active = activation above about 27%;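 note: cells stimulated with NPY near EC25 plus isoproterenol at EC100; 0% = vehicle plus submaximal agonist and 100% = vehicle plus saturating agonist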
NPY-Y2 antag – antagonists of human neuropeptide Y receptor Y2; P49146; NPY-Y2 expressing cells, antagonist mode; inhibition, % at 2.7 µM; 0.99% of 140,000 active; AID 793; in the data active = inhibition above about 17%;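 note: 0% = vehicle with agonist challenge and 100% = reference antagonist with challenge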
* marks the source's active call; other numbers are inactive results; nt = no result shown. Shown are actives, neighbours in structure and some others; about 2.8% of the full set was active somewhere.

SMILES	EP2 mod	NPY Y1 blocker	EP2 antag	NPY-Y1 PAM-ag	NPY2 pot ag	NPY-Y2 antag
CN1CCC(CN(C)Cc2cnc(N3CCOCC3)nc2)C1 (centres undefined)	-17	nt	5	nt	nt	nt
Cc1cccc2nc(CN3CCN(c4ccc(F)cc4)CC3)cn12	-7	nt	7	nt	nt	nt
CC1CCN(c2nnc(-c3ccccc3)c3ccccc23)CC1	65*	14	13	-6	-2	nt
CN1c2ccsc2C(O)=C(C(=O)Nc2ccccc2)S1(=O)=O	19	1	6	9	0	-1
COc1ccc([C@@H]2CN(C(=O)Cc3cccc(OC)c3)C[C@H]2C(=O)O)cc1	13	nt	nt	nt	nt	nt
CCCSC(=O)N(CC)CC(=O)Nc1c(CC)cccc1CC	28	18	7	-23	-24	20*
CCc1cc2ccccc2nc1SCC(=O)Nc1ccccc1C(F)(F)F	61*	nt	5	nt	nt	nt
S=c1nc(SCc2ccccc2)[nH]c2ccccc12	37	11	12	-17	-10	nt
Nc1ccc2nc(SCC(=O)N3CCOCC3)sc2c1	-12	2	9	-2	-3	nt
Cc1nn(Cc2ccccc2)c(Cl)c1C(=O)NCc1ccc(C)n1C	-3	2	7	12	-5	1
Nc1ccn([C@@H]2O[C@H](CO)[C@@H](O)[C@@H]2O)c(=O)n1	29	3	14	0	-4	1
CCOC1C=CC(Oc2nc(N(C)C)nc(N(C)C)n2)=NN1 (centres undefined)	14	nt	14	nt	nt	nt
COc1ccc(-c2[nH]ncc2N=Nc2ccccc2)cc1	62*	-3	5	30	13	nt
CC(=O)N(C)c1ccc(NS(=O)(=O)c2cc(Cl)ccc2Cl)cc1	-31	21*	2	-12	-29	nt
CCCOc1cc(N(CC)CC)ccc1/C=C(/C#N)c1nc2ccc(C)cc2[nH]1	19	2	6	25	27	2
COC(=O)Cn1cc(CN2CCC(O)(c3ccc(C)cc3)CC2)c2ccccc21	-14	nt	4	nt	nt	nt
CN(C)C(=O)CSc1nnc(Cc2ccccc2)n1Cc1ccco1	4	1	2	39	3	2
COc1ccc(CN(Cc2ccco2)Cc2nc[nH]c2C)c(OC)c1	-9	nt	8	nt	nt	nt
N#Cc1nc(-c2ccccc2Cl)oc1N1CCCCC1	63*	5	9	-22	-17	1
O=C(OCCNC(=O)c1cc2ccccc2oc1=O)c1cccnc1	64*	5	10	4	1	1
N#CC1=C(N)Oc2n[nH]c(-c3cccs3)c2C1c1ccc(O)cc1 (centres undefined)	-27	nt	13	nt	nt	nt
CCOC(=O)c1c(-c2ccccc2)csc1/N=C/C1C(=O)CCCC1=O	24	9	10	-24	-7	1
CCCn1c(=O)c(C(=O)NCCc2ccc(OC)cc2)c(O)c2ccccc21	71*	nt	9	nt	nt	nt
COc1cc(/C=N\Nc2nc3ccccc3[nH]2)cc(OC)c1OC	-75	2	17	-20	-5	1
CSc1nc(-c2ccco2)nn1S(=O)(=O)c1ccccc1	33	24*	nt	-39	6	7
SMILES	EP2 mod	NPY Y1 blocker	EP2 antag	NPY-Y1 PAM-ag	NPY2 pot ag	NPY-Y2 antag
COc1ccc(C(=O)/C=C2/Sc3cc4c(cc3N2C)OCO4)cc1	28	7	77*	11	0	3
CCn1c(=O)c(C(=O)NCc2ccc(OC)cc2)c(O)c2ccccc21	62*	-2	-1	2	0	4
Cc1c(Nc2scc(-c3ccccc3)[n+]2-c2ccccc2)c(=O)n(-c2ccccc2)n1C	17	5	6	22	12	nt
CC12CC3CC(C)(C1)CC(CN)(C3)C2	3	17	15	37*	34*	16
CCCn1c(SCc2nc(-c3cccs3)no2)nnc1-c1ccncc1	3	-3	12	-14	-3	4
COc1ccccc1NC(=O)C1=C(C)NC2=C(C(=O)CCC2)C1c1ccc(Br)cc1 (centres undefined)	53	nt	14	nt	nt	nt
Cc1ccc(-c2cc(N)c(=O)n(CC(=O)NCCc3ccccc3)n2)o1	-75	nt	7	nt	nt	nt
Cc1c(Cl)cccc1NC(=O)CSc1nnc(C(C)C)n1C	-28	nt	5	nt	nt	nt
CN1C(=O)c2cccc(N(C)C)c2C1=O	-17	3	8	-6	-3	0
COC(=O)c1cn(Cc2cccc(C)c2)nn1	6	-8	6	3	14	0
O=C(Cn1nnc(-c2ccccc2)n1)NCc1ccco1	-2	-3	0	-27	-19	3
Cn1nc(C(C)(C)C)cc1C(=O)N1CCCC(c2ccnc3nc(C(F)(F)F)nn23)C1 (centres undefined)	-28	nt	nt	nt	nt	nt
O=C(c1ccccc1)c1nn(-c2ccccc2)c2nnc(Cc3ccccc3)c(=O)n12	5	38*	11	-128	-53	29*
N#CCCn1c2ccccc2c2nc3ccccc3nc21	-12	-5	19	-10	-3	1
CC(=O)NCCc1c[nH]c2ccc(OCC(O)CNC(C)(C)C)cc12 (centres undefined)	-1	nt	5	81*	57*	nt
Cc1ccc(/C=C/C(=O)NC(=S)Nc2ccc(S(=O)(=O)Nc3cc(C)on3)cc2)cc1	-111	nt	83*	nt	nt	nt
Cc1ccc(NC(=S)N(Cc2ccco2)C(C)c2cccs2)c(Cl)c1 (centres undefined)	36	10	4	-12	0	nt
Cc1ccccc1OCC(O)CN1CCN(c2ccc(Cl)cc2)CC1 (centres undefined)	-5	nt	3	-32	-39	nt
Cc1ccc(C2=NOC(=O)/C2=C\C=C\c2ccccc2)cc1	-38	4	98*	-5	-10	nt
CCC1C(=NO)C(CC)C(c2ccccc2)NC1c1ccccc1 (centres undefined)	63*	6	0	4	-6	nt
O=C1C=CC(=O)N1c1ccc(OC(F)F)cc1	-62	2	109*	1	2	0
COCCNCC(O)CON=C1c2ccccc2-c2ccccc21 (centres undefined)	-9	-5	11	101*	92*	nt
CN1c2cccc3cccc(c23)N(C)C1c1cccs1	64*	3	5	22	-2	4
CC(OC(=O)c1ccc2c(c1)C(=O)N(Cc1ccncc1)C2=O)C(=O)Nc1cccc(Cl)c1Cl (centres undefined)	1	-11	7	114*	103*	4
